As a reminder, the MIC50 is an inhibitory concentration at the 50% level, which refers to growth in some studies and to a panel of isolates in others. Read a high MIC50 as lower susceptibility. As usually defined, the MIC80 is an inhibitory concentration at the 80% level, which refers to growth in some studies and to a panel of isolates in others. High values mean weaker potency, low ones greater potency.

The structures appear in SMILES notation. ≈ marks a conversion by molar mass, not a printed value. Calls of active or inactive are those of the source. The rule behind the calls is not given here.

What all share (assay type): functional
Assay [1] concerns Candida albicans. The assay can be described thus: Growth inhibition of Candida albicans ATCC 10231 at 62.5 ug/ml incubated for 48 hrs under dark condition by broth microdilution assay relative to amphotericin B. Particulars: ATCC 10231, 48 h, read-out: GI. The method, boiled down: (§1)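 Yeast broth microdilution (CLSI M27-A3), RPMI-1640, inoculum 1-5 x 10^3 CFU/mL, DMSO ≤1%, 48 h at 30 °C in a moist, dark chamber. […]. Triplicate; amphotericin B as positive control.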
A general note: Dilution methods test growth across graded concentrations, often in twofold steps.

The subject of assay [2] is Candida albicans. The assay can be described thus: Growth inhibition of Candida albicans ATCC 10231 at 31.25 ug/ml incubated for 48 hrs under dark condition by broth microdilution assay relative to amphotericin B. To be noted: ATCC 10231, 48 h, read-out: GI. Summed up: as §1
The test system of assay [3] is Candida albicans. The assay can be described thus: Antifungal activity against Candida albicans ATCC 10231 incubated for 48 hrs under dark condition by broth microdilution assay. To be noted: ATCC 10231, 48 h. The method, boiled down:
(§2)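 Broth microdilution per CLSI M27-A3 in RPMI-1640. Inocula adjusted to 1-5 x 10^3 CFU/mL. Stocks in DMSO (≤1%), final 3.9-250.0 µg/mL. Incubated 48 h at 30 °C in a moist, dark chamber, read at OD 405. % inhibition computed from growth and sterility control wells, run in triplicate. MIC80/MIC50 taken from four-parameter logistic concentration-response curves; amphotericin B as positive control.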

The subject of assay [4] is Candida albicans. The assay can be described thus: Growth inhibition of Candida albicans ATCC 10231 at 7.81 ug/ml incubated for 48 hrs under dark condition by broth microdilution assay relative to amphotericin B. To be noted: ATCC 10231, 48 h, read-out: GI. Summed up:
as §1

Assay [5] deals with Candida albicans. The assay can be described thus: Growth inhibition of Candida albicans ATCC 10231 at 15.62 ug/ml incubated for 48 hrs under dark condition by broth microdilution assay relative to amphotericin B. To be noted: ATCC 10231, 48 h, read-out: GI. Summed up:
as §1

Assay [6] in a line: Antioxidant activity assessed as fluorescent light-induced superoxide anion scavenging activity at 160 uM incubated for 10 mins by nitroblue tetrazolium dye based assay. Summed up: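 Superoxide generated photochemically in 50 mM phosphate buffer pH 7.8 with 13 mM L-methionine, 75 µM nitroblue tetrazolium, 100 µM EDTA and 2 µM riboflavin. Compound at 160 µM. 10 min at 25 °C under fluorescent light; dark controls. Read at 575 nm. Resveratrol as positive control; three independent experiments in triplicate.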

The subject of assay [7] is Candida albicans. The assay can be described thus: Growth inhibition of Candida albicans ATCC 10231 at 250 ug/ml incubated for 48 hrs under dark condition by broth microdilution assay relative to amphotericin B. To be noted: ATCC 10231, 48 h, read-out: GI. Summed up: as §1
Assay [8] is described as follows: Antifungal activity against Cryptococcus neoformans ATCC 32264 incubated for 48 hrs under dark condition by broth microdilution assay. The method, boiled down:
as §2

The test system of assay [9] is Candida albicans. The assay can be described thus: Growth inhibition of Candida albicans ATCC 10231 at 3.9 ug/ml incubated for 48 hrs under dark condition by broth microdilution assay relative to amphotericin B. Particulars: ATCC 10231, 48 h, read-out: GI. Summed up:
as §1

The test system of assay [10] is Candida albicans. The assay can be described thus: Growth inhibition of Candida albicans ATCC 10231 at 125 ug/ml incubated for 48 hrs under dark condition by broth microdilution assay relative to amphotericin B. Particulars: ATCC 10231, 48 h, read-out: GI. The method, boiled down:
as §1

A short description of assay [11]: Antioxidant activity assessed as DPPH radical scavenging activity at 160 uM incubated for 30 mins under dark condition. The method, boiled down: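 Compound at 160 µM incubated with 100 µM DPPH in ethanolic medium, stirred in the dark for 30 min, read at 517 nm. Resveratrol as positive control. Three independent experiments, each in triplicate.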
For orientation: DPPH is a stable violet radical that fades when it is reduced.

Assay [12] can be described thus: Antioxidant activity assessed as fluorescent light-induced superoxide anion scavenging activity incubated for 10 mins by nitroblue tetrazolium dye based assay. Summed up:
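Riboflavin/light superoxide system: 50 mM phosphate pH 7.8, 13 mM L-methionine, 75 µM NBT, 100 µM EDTA, 2 µM riboflavin, compound 0-200 µg/mL. Fluorescent light for 10 min at 25 °C, dark controls, scavenging measured at 575 nm. Resveratrol as reference.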

Assay [13] in a line: Antioxidant activity assessed as DPPH radical scavenging activity incubated for 30 mins under dark condition. Summed up: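 DPPH (100 µM) in ethanolic medium, stirred 30 min in the dark, absorbance at 517 nm. Compound varied from 0 to 160 µg/mL to find the concentration scavenging 50% of radicals. Three independent experiments, each in triplicate.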

With `Fc1ccc2nc(-c3ccccc3)cc(-c3ccccc3)c2c1`, the inhibition of growth at 62.5 µg/mL in assay [1] was 18.4%. In assay [2], the inhibition of growth at 31.25 µg/mL is 11.8%. Besides, in assay [3], the MIC50 was 250 µg/mL (≈ 835 µM) and the MIC80 was > 250 µg/mL. Also, the inhibition of growth at 7.81 µg/mL in [4] was 2.01%. The inhibition of growth at 15.62 µg/mL in assay [5] stood at 4.27%. Further, the Activity in assay [6] is < 10%. Besides, in [7], the inhibition of growth at 250 µg/mL was 67.5%. Also, in assay [8], the MIC50 is > 250 µg/mL and the MIC80 was > 250 µg/mL. For the same compound, the inhibition of growth at 3.9 µg/mL in assay [9] turned out to be 0%. In addition, in assay [10], the inhibition of growth at 125 µg/mL worked out at 34.2%.

As for `COc1ccc(-c2cc(-c3ccccc3)c3cc(Br)ccc3n2)cc1`, the inhibition of growth at 62.5 µg/mL in assay [1] amounted to 4.57%. Also, the inhibition of growth at 31.25 µg/mL in assay [2] was 4.5%. Besides, in assay [3], the MIC50 was > 250 µg/mL and the MIC80 is > 250 µg/mL. Also, the inhibition of growth at 7.81 µg/mL in [4] was 0%. Also, the inhibition of growth at 15.62 µg/mL in assay [5] amounted to 4.06%. The result in assay [6] was Active. For the same compound, the inhibition of growth at 250 µg/mL in [7] is 10.6%. Moreover, in [8], the MIC50 is > 250 µg/mL and the MIC80 was > 250 µg/mL. The inhibition of growth at 3.9 µg/mL in assay [9] came out at 0%. For the same compound, the inhibition of growth at 125 µg/mL in [10] was found to be 8.32%.

For the compound `COc1cc2nc(-c3ccccc3)cc(-c3ccccc3)c2c(OC)c1OC`, in assay [1], the inhibition of growth at 62.5 µg/mL was determined as 20.7%. Moreover, in assay [2], the inhibition of growth at 31.25 µg/mL came to 8.13%. Besides, the MIC50 in assay [3] worked out at 125 µg/mL (≈ 337 µM); in assay [8], 7.8 µg/mL (≈ 21 µM). The MIC80 worked out at 125 µg/mL (≈ 337 µM) in [3] and 15.6 µg/mL (≈ 42 µM) in [8]. Also, the inhibition of growth at 7.81 µg/mL in [4] stood at 6.81%. Besides, the Activity in [11] is 70 to 85%. Besides, the inhibition of growth at 15.62 µg/mL in assay [5] is 6.76%. The result in [6] was Active. In addition, the inhibition of growth at 250 µg/mL in assay [7] turned out to be 100%. Besides, the inhibition of growth at 3.9 µg/mL in assay [9] was determined as 0%. Further, the SC50 in [12] was > 250 µM; in assay [13] it was 18.9 µM. Also, the inhibition of growth at 125 µg/mL in [10] is 86.7%.

As for `Clc1ccc2nc(-c3ccccc3)cc(-c3ccccc3)c2c1`, the inhibition of growth at 62.5 µg/mL in assay [1] was 33.1%. In addition, in assay [2], the inhibition of growth at 31.25 µg/mL was 20%. Also, the MIC50 in [3] is > 250 µg/mL; in assay [8] it was 15.6 µg/mL (≈ 49.4 µM). Also, the MIC80 in [3] and in [8] was > 250 µg/mL in each case. In addition, in assay [4], the inhibition of growth at 7.81 µg/mL turned out to be 8.07%. Further, the inhibition of growth at 15.62 µg/mL in assay [5] is 14%. Also, the Activity in assay [6] was < 10%. Besides, the inhibition of growth at 250 µg/mL in assay [7] worked out at 89.8%. Also, in assay [9], the inhibition of growth at 3.9 µg/mL stood at 0%. Besides, the inhibition of growth at 125 µg/mL in [10] was found to be 53.9%.

Regarding `Oc1ccc2c(-c3ccccc3)cc(-c3ccccc3)nc2c1`, in [1], the inhibition of growth at 62.5 µg/mL came out at 21.2%. Moreover, the inhibition of growth at 31.25 µg/mL in [2] is 12.8%. Also, in [3], the MIC50 was > 250 µg/mL and the MIC80 is > 250 µg/mL. In addition, the inhibition of growth at 7.81 µg/mL in assay [4] is 0%. Besides, the Activity in assay [11] was in the range of 70 to 85%. Moreover, in assay [5], the inhibition of growth at 15.62 µg/mL turned out to be 80.4%. Also, the inhibition of growth at 250 µg/mL in assay [7] was 53.9%. In assay [8], the MIC50 was 15.6 µg/mL (≈ 52.5 µM) and the MIC80 was > 250 µg/mL. Also, the inhibition of growth at 3.9 µg/mL in assay [9] worked out at 0%. Further, in assay [10], the inhibition of growth at 125 µg/mL was 29.9%.

On to `O=C(O)c1ccc2nc(-c3ccccc3)cc(-c3ccccc3)c2c1`, for which the inhibition of growth at 62.5 µg/mL in assay [1] came to 22.6%. Further, in assay [2], the inhibition of growth at 31.25 µg/mL was 11.9%. In assay [3], the MIC50 amounted to 250 µg/mL (≈ 768 µM) and the MIC80 is > 250 µg/mL. For the same compound, in assay [4], the inhibition of growth at 7.81 µg/mL came to 5.63%. In addition, the inhibition of growth at 15.62 µg/mL in assay [5] worked out at 7.19%. In addition, the result in assay [6] was Active. In addition, in assay [7], the inhibition of growth at 250 µg/mL amounted to 57.5%. In assay [8], the MIC50 stood at 250 µg/mL (≈ 768 µM) and the MIC80 was > 250 µg/mL. The inhibition of growth at 3.9 µg/mL in assay [9] is 0%. The inhibition of growth at 125 µg/mL in assay [10] is 34.6%.

(Values after ChEMBL document CHEMBL3875213, “Quinolines: Microwave-assisted synthesis and their antifungal, anticancer and radical scavenger properties” (Bioorg Med Chem, 2017).)
